# Experimental data reported in ChEMBL document CHEMBL1143230, “5-Substituted 2-aminothiophenes as A1 adenosine receptor allosteric enhancers” (Bioorg Med Chem, 2008).
# Tests used:
# Conditions in all cases: CHO-K1
# [1] = biological target: T1, Adenosine receptor A1 (Homo sapiens) (UniProt P30542); test: Activity at human adenosine A1 receptor expressed in CHOK1 cells assessed as agonist-receptor ternary complex remaining by […] after 10 mins; assay type: functional, cell-based; set-up: concentration or dose not given beside the values
# T1 sequence (whole entry): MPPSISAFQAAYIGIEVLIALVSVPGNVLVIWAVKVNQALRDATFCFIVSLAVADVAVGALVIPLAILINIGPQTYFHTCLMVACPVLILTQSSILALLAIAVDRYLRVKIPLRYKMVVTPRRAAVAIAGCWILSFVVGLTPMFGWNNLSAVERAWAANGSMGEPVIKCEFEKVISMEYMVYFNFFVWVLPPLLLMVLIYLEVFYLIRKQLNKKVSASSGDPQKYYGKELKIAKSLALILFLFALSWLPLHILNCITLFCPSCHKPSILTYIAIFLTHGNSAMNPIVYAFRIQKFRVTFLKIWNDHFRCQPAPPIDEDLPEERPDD
# In short: (§1)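 Membranes from CHO-K1 cells stably expressing hA1AR, 10 ug protein. Phase 2: vehicle or enhancer for 30 min. Phase 3: 100 uM BW-1433 plus 25 uM GTPgammaS for 10 min. Score = % specific binding remaining. ED50 and maximal score from hyperbolic fit over 0.1–50 uM, N = 2–3.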
# [2] = biological target: T1, Adenosine receptor A1 (Homo sapiens); test: Displacement of [3H]CPX from human adenosine A1 receptor expressed in CHOK1 cells at 10 uM relative to control; assay type: cell-based
# In short: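 Membranes from CHO-K1 cells expressing human A1 receptor, resuspended at 400 ug/mL in HE buffer with 1 U/mL adenosine deaminase. Incubated with [3H]CPX (2 nM in the added buffer) and 10 uM enhancer (final) for 90 min at room temperature. Non-specific binding defined with 100 uM NECA. Filtration, scintillation counting, triplicate, expressed as % inhibition versus control binding.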
# [3] = biological target: T1, Adenosine receptor A1 (Homo sapiens); test: Activity at human adenosine A1 receptor expressed in CHOK1 cells assessed as agonist-receptor ternary complex remaining by […]; assay type: functional, cell-based; in short: as §1
SMILES,Activity [1] [%],inhibition [2] [%],ED50 [3] [µM]
CCOC(=O)c1c(N)sc(-c2ccc(Cl)cc2)c1-c1cccc(C(F)(F)F)c1,57,58.4,6.6
CCOC(=O)c1c(N)sc(-c2cccc(C(C)=O)c2)c1-c1cccc(C(F)(F)F)c1,14.4,68.9,> 10
CCOC(=O)c1c(N)sc(-c2ccc(-c3ccncc3)cc2)c1-c1cccc(C(F)(F)F)c1,0,91,> 10
CCOC(=O)c1c(N)sc(-c2ccc(OC)cc2)c1-c1cccc(C(F)(F)F)c1,17.5,81.5,> 10
CCOC(=O)c1c(N)sc(-c2ccc(C(C)=O)cc2)c1-c1cccc(C(F)(F)F)c1,28.5,64.6,> 10
CCOC(=O)c1c(N)sc(-c2ccc(C(F)(F)F)cc2)c1-c1cccc(C(F)(F)F)c1,14.8,48.5,> 10
CCOC(=O)c1c(-c2cccc(C(F)(F)F)c2)csc1N,7.8,93,9.4
CCOC(=O)c1c(N)sc(-c2ccc([N+](=O)[O-])cc2)c1-c1cccc(C(F)(F)F)c1,10.3,71.4,> 10

# The next lines start with the values.
Activity [1] [%],inhibition [2] [%],ED50 [3] [µM],SMILES
76.8,61.1,15.8,Nc1scc(-c2cccc(C(F)(F)F)c2)c1C(=O)c1ccccc1
18.5,33.1,> 10,CC(=O)c1cccc(-c2sc(N)c(C(=O)c3ccccc3)c2-c2cccc(C(F)(F)F)c2)c1
13.2,83.6,> 10,CCOC(=O)c1c(N)sc(-c2ccccc2)c1-c1cccc(C(F)(F)F)c1
4.8,25.6,> 10,CC(=O)c1ccc(-c2sc(N)c(C(=O)c3ccccc3)c2-c2cccc(C(F)(F)F)c2)cc1
7.4,65.2,> 10,COc1ccc(-c2sc(N)c(C(=O)c3ccccc3)c2-c2cccc(C(F)(F)F)c2)cc1
23.7,34.8,> 10,Nc1sc(-c2ccc([N+](=O)[O-])cc2)c(-c2cccc(C(F)(F)F)c2)c1C(=O)c1ccccc1
53.5,47.5,> 10,Nc1sc(Br)c(-c2cccc(C(F)(F)F)c2)c1C(=O)c1ccccc1
22.2,87.1,> 10,Nc1sc(Cl)c(-c2cccc(C(F)(F)F)c2)c1C(=O)c1ccccc1
18.1,82.4,2.3,Nc1sc(-c2ccccc2)c(-c2cccc(C(F)(F)F)c2)c1C(=O)c1ccccc1
22.5,59.1,> 10,Nc1sc(-c2ccc(Cl)cc2)c(-c2cccc(C(F)(F)F)c2)c1C(=O)c1ccccc1
